TRPC4 agonist: opens the mouse TRPC4 cation channel. HEK293 TRPC4beta/mu-opioid, Fluo4 calcium fluorescence; hits give high values. B-score at 10 µM. 310,000 tested, 0.49% active;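 active = B-score above 5 SD of library B-scores, and initial fluorescence ratio not above library mean plus 5 SD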;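 also: positive B-score marks a calcium rise read as TRPC4 activation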
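Incubation: 45 min room-temperature Fluo4 loading, 110 s read / System: HEK293 cells stably co-expressing mouse TRPC4beta and mu-opioid receptor / Signal: Fluo4 fluorescence, kinetic / Control set: buffer (low) and maximal DAMGO (high) / Measure: integrated baseline-normalised fluorescence ratio, converted to per-well B score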
TRPC6 act: activates the mouse TRPC6 cation channel | Q61143 | HEK293-TRPC6 membrane potential dye fluorescence; hits give high values | B-score at 10 µM | 310,000 tested, 0.13% active | AID 2550;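 active = B-score of the integrated fluorescence ratio above library mean plus 3 SD, and starting fluorescence ratio within library mean plus 5 SD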;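 also: higher score means more depolarization so channel activation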
Target sequence (Q61143 whole entry, looked up): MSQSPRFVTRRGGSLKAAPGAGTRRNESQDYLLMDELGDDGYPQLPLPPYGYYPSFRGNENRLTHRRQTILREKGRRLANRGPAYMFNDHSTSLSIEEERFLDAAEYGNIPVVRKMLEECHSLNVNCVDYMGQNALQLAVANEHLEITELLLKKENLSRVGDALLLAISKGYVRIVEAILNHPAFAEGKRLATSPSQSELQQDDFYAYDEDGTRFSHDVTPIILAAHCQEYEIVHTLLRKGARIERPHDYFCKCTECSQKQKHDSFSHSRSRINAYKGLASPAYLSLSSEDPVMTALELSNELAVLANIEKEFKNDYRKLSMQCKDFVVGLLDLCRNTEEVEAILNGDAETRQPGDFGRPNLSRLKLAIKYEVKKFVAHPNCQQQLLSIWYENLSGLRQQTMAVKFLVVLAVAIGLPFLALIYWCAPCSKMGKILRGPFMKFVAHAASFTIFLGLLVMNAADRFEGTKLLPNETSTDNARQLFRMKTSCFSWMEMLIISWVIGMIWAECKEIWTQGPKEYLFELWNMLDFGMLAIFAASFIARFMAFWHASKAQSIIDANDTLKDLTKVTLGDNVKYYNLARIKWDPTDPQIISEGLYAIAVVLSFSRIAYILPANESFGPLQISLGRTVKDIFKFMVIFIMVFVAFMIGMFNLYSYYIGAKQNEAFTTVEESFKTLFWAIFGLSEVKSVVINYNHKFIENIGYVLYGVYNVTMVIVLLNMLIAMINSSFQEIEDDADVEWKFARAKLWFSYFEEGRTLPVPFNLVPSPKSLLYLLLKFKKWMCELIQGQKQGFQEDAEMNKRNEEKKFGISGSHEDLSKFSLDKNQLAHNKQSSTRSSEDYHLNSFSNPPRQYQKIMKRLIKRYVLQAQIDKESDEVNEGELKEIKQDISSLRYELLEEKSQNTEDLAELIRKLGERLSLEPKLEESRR
TRPC4 potent: allosterically enhances the mouse TRPC4 cation channel | AID 2227 | HEK293 TRPC4beta/mu-opioid, DAMGO EC20, Fluo-4 Ca2+ flux; hits give high values | B-score at 10 µM | 310,000 tested, 0.42% active | Q9QUQ5;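 active = B-score of calcium response area above 5 SD of library B-scores, with initial fluorescence ratio within 5 SD of library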;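 also: B-score of integrated fluorescence ratio over time as area under calcium response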
TRPC6 inh: mouse TRPC6 channel inhibition | Q61143 | HEK293-TRPC6, membrane potential dye, ACh-evoked depolarization; hits give low values | B-score at 10 µM | 310,000 tested, 1.1% active | AID 2553;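 active = B-score under library mean minus 3 SD, initial fluorescence not abnormally high, positive integrated signal ratio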;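 also: B-score derived from integrated fluorescence ratio over the kinetic read; more negative B-score means stronger inhibition of depolarization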
TRPC4 block: TRPC4 (mouse) channel inhibition. B-score at 10 µM. Q9QUQ5. AID 2247. 300,000 tested, 0.39% active. HEK293 TRPC4beta/mu-opioid, DAMGO-evoked Fluo4 calcium flux; hits give low values;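 active = B-score over 3 SD under the library average, no early fluorescence shift, positive overall ratio signal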
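Assay system: HEK293 cells with stable TRPC4beta plus mu-opioid receptor expression. Dosing: single dose. Measured by: Fluo4 Ca2+ flux fluorescence. Also added: DAMGO in two steps, submaximal then maximal. Read-out: B score from integrated Fluo4 fluorescence ratio.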
TRPC4 spec 2: second check of whether TRPC6 inhibitors also affect mouse TRPC4; shares compounds with TRPC6 inh; AID 2776; inhibition, % at 10 µM; HEK293 TRPC4/MOR, membrane potential dye fluorescence; channel activated by saturating DAMGO dose; 920 tested, 42% active;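 active = compounds whose fluorescence signal differed from control wells by over 3 SD, either direction, in both duplicate plates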
TRPC4 spec: mouse TRPC4 off-target activity of TRPC6 inhibitors | HEK293 TRPC4/mu-opioid, membrane potential fluorescence | 920 tested, 61% active | shares compounds with TRPC6 inh | AID 2777 | activity change, negative = inhibition, % at 10 µM;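 active = rise or fall in signal beyond 3 SD of buffer-only wells in both replicate plates, either sign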;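 also: integrated kinetic ratio of fluorescence range over baseline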
HEK293 MPD ctr 2-1: parental HEK293 nonspecific activity of TRPC6 inhibitors, second screen | shares compounds with TRPC6 inh | signal change vs control, % at 10 µM | 920 tested, 31% active | parental HEK293 membrane potential dye fluorescence; maximal acetylcholine challenge after compound addition | AID 2779;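 active = membrane potential signal moving either way by over 3 SD of the maximum-effect control, in both duplicate plates, meaning non-specific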
HEK293 MPD ctr-1: checks TRPC6 inhibitor effects in parental HEK293 cells; shares compounds with TRPC6 inh; parental HEK293 membrane potential dye fluorescence; membrane potential signal change, % at 10 µM; 920 tested, 60% active; AID 2780;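 active = membrane potential signal shifting up or down by more than 3 SD of buffer-only wells, on both duplicate plates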
HEK293 MPD ctr-2: checks TRPC6 modulator effects in parental HEK293 cells; shares compounds with TRPC6 inh; 2,400 tested, 51% active; membrane potential signal change, % at 10 µM; membrane potential dye fluorescence;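 active = membrane potential signal moves up or down beyond 5 SD from buffer-only wells, on both duplicate plates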
HEK293 MPD ctr 2-2: parental HEK293 nonspecific activity of TRPC6 modulators, second screen | shares compounds with TRPC6 inh | membrane potential dye fluorescence; after compound, maximal acetylcholine stimulation | inhibition, % at 10 µM | 2,400 tested, 14% active | AID 488926;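 active = membrane potential signal drops by more than 5 SD from the mean control signal, in both duplicate plates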;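 also: plate controls were acetylcholine ECmax control wells for no effect and buffer only wells for full effect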
TRPC4 ctr mod: tests whether TRPC6 modulators also affect mouse TRPC4. shares compounds with TRPC6 inh. HEK293 TRPC4/mu-opioid, membrane potential fluorescence. percent change from control (negative = decrease, positive = increase), % at 10 µM. 2,400 tested, 69% active. AID 488927;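 active = membrane potential signal moved up or down beyond 5 SD of buffer control wells, in both duplicate plates, actives on both sides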;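 also: plate controls were assay buffer wells for no effect and DAMGO maximal-effect wells for full effect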
TRPC4/MOR inh 2: second selectivity test of TRPC6 modulators against mouse TRPC4. shares compounds with TRPC6 inh. HEK293 TRPC4/mu-opioid, membrane potential dye fluorescence; stimulated with maximal-effect DAMGO. inhibition, % at 10 µM. 2,400 tested, 55% active;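 active = drop in membrane potential signal beyond 5 SD of the control wells in both duplicate plates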;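 also: TRPC4 counter screen for TRPC6 hits run under conditions tuned for TRPC6 not TRPC4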
TRPC6 inh conf: mouse TRPC6 inhibitor confirmation. shares compounds with TRPC6 inh. HEK293-TRPC6, membrane potential dye, ACh-evoked depolarization. inhibition, % at 10 µM. 3,300 tested, 43% active. AID 488960;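 active = fluorescence ratio falls more than 5 SD below the full-stimulation control mean, in both duplicate runs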;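 also: integrated fluorescence ratio of peak minus minimum over baseline after agonist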
TRPC6 act confirm: confirmation of mouse TRPC6 activators; HEK293-TRPC6 membrane potential dye fluorescence, FDSS; shares compounds with TRPC6 inh; 2,800 tested, 11% active; activation, % at 10 µM;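 active = ratio signal rise beyond 5 SD above unstimulated control wells' mean, seen in both duplicate runs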;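 also: plate controls were buffer EC0 wells for no effect and acetylcholine ECmax response for full effect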
An asterisk follows results filed as active. This is a sample that favours compounds with a hit; in the whole collection about 2.3% have one here.

For Clc1cccc(OCCN2CCCC2)c1 the results were TRPC4 agonist inactive, TRPC6 act inactive, TRPC4 potent inactive, TRPC6 inh inactive and TRPC4 block inactive.
`CC(C)(C)c1cc(NS(=O)(=O)c2cccs2)no1` gave TRPC4 agonist inactive, TRPC6 act inactive, TRPC4 potent inactive, TRPC6 inh inactive and TRPC4 block inactive.
`CC[N+](C)(CC)CCC/C(=N/O)C(O)(c1ccccc1)c1ccccc1` gave TRPC4 agonist inactive, TRPC6 act inactive, TRPC4 potent inactive, TRPC6 inh -8.46*, TRPC4 block inactive, TRPC4 spec 2 inactive, TRPC4 spec inactive, HEK293 MPD ctr 2-1 3.5%*, HEK293 MPD ctr-1 inactive, TRPC6 inh conf 71.2%* and TRPC6 act confirm inactive.
Cc1nc2cc(C(F)(F)F)ccc2n1C1CCN(CC(=O)N2CCCC2)CC1 was read as TRPC4 agonist inactive, TRPC6 act inactive, TRPC4 potent inactive, TRPC6 inh inactive and TRPC4 block inactive.
CS(=O)(=O)N(CC(=O)N1CCN(c2ccccc2)CC1)Cc1ccc(Cl)cc1 was read as TRPC4 agonist inactive, TRPC6 act inactive, TRPC4 potent inactive, TRPC6 inh -5.63*, TRPC4 block inactive, HEK293 MPD ctr-2 inactive, HEK293 MPD ctr 2-2 inactive, TRPC4 ctr mod 13.0%*, TRPC4/MOR inh 2 inactive, TRPC6 inh conf inactive and TRPC6 act confirm inactive.
`Cc1nnc(NC(=O)CSc2nnc(CCc3nc4ccccc4[nH]3)n2C)s1` gave TRPC4 agonist inactive, TRPC6 act 14.4*, TRPC4 potent inactive, TRPC6 inh inactive, TRPC4 block inactive, HEK293 MPD ctr-2 261.0%*, HEK293 MPD ctr 2-2 inactive, TRPC4 ctr mod 40.5%*, TRPC4/MOR inh 2 inactive, TRPC6 inh conf inactive and TRPC6 act confirm 108.5%*.
For COC1=C(Nc2ccccc2OC)C(=O)c2ccccc2C1=O the results were TRPC4 agonist inactive, TRPC6 act inactive, TRPC4 potent inactive, TRPC6 inh -5.82*, TRPC4 block inactive, HEK293 MPD ctr-2 -91.0%*, HEK293 MPD ctr 2-2 inactive, TRPC4 ctr mod -23.5%*, TRPC4/MOR inh 2 38.5%*, TRPC6 inh conf inactive and TRPC6 act confirm inactive.
`Cc1cc(C)cc(N(C(=O)c2snc(C(N)=O)c2N)C(C(=O)NCC2CCCO2)c2ccc(C)o2)c1` (stereo not given) gave TRPC4 agonist inactive, TRPC6 act inactive, TRPC4 potent inactive, TRPC6 inh -5.41*, TRPC4 block inactive, HEK293 MPD ctr-2 inactive, HEK293 MPD ctr 2-2 inactive, TRPC4 ctr mod 18.5%*, TRPC4/MOR inh 2 40.5%* and TRPC6 inh conf inactive.
`Cc1cc2c(cc1S(=O)(=O)CCC(=O)N1CC(C)CC(C)C1)OCC(=O)N2` (stereo not given) gave TRPC4 agonist inactive, TRPC6 act inactive, TRPC4 potent inactive, TRPC6 inh inactive and TRPC4 block inactive.
For CN(C)CCCN(C(=O)c1cccs1)c1nc2cc3c(cc2s1)OCO3 the results were TRPC4 agonist inactive, TRPC6 act inactive, TRPC4 potent inactive, TRPC6 inh -9.7*, TRPC4 block -8*, HEK293 MPD ctr-2 inactive, HEK293 MPD ctr 2-2 inactive, TRPC4 ctr mod -19.0%*, TRPC4/MOR inh 2 64.5%*, TRPC6 inh conf 42.0%* and TRPC6 act confirm inactive.
`Cc1cccc(CN2CCCC(C(=O)c3ccc4c5c(cccc35)CC4)C2)n1` (stereo not given) gave TRPC4 agonist inactive, TRPC6 act inactive, TRPC4 potent inactive, TRPC6 inh inactive and TRPC4 block inactive.
`N#Cc1ccc(C(=O)NC2CCCCCCC2)cc1` gave TRPC4 agonist inactive, TRPC6 act inactive, TRPC4 potent inactive, TRPC6 inh inactive and TRPC4 block inactive.
Screening NCCCCCc1nnc(SCc2ccc(Cl)c(Cl)c2)o1 returned TRPC4 agonist inactive, TRPC6 act inactive, TRPC4 potent inactive, TRPC6 inh -6.17*, TRPC4 block inactive, HEK293 MPD ctr-2 inactive, HEK293 MPD ctr 2-2 inactive, TRPC4 ctr mod inactive, TRPC4/MOR inh 2 66.0%*, TRPC6 inh conf 59.5%* and TRPC6 act confirm inactive.
`Cc1cccn2c(=O)c3cc(C(=O)NCc4ccco4)c(=N)n(C4CCCCC4)c3nc12` gave TRPC4 agonist inactive, TRPC6 act inactive, TRPC4 potent inactive, TRPC6 inh -6.76*, TRPC4 block inactive, HEK293 MPD ctr-2 -160.5%*, HEK293 MPD ctr 2-2 inactive, TRPC4 ctr mod -38.5%*, TRPC4/MOR inh 2 34.0%*, TRPC6 inh conf inactive and TRPC6 act confirm inactive.
`Cc1ccc(N(CCC#N)C(=O)COC(=O)c2ccccn2)cc1` gave TRPC4 agonist inactive, TRPC6 act inactive, TRPC4 potent inactive, TRPC6 inh inactive and TRPC4 block inactive.
`NC(=O)CCn1c(C(=O)c2cc(Cl)c(N)c(Cl)c2)c2ccccc2[n+]1[O-]` gave TRPC4 agonist inactive, TRPC6 act inactive, TRPC4 potent inactive, TRPC6 inh inactive and TRPC4 block inactive.

Screening data deposited in PubChem by Johns Hopkins Ion Channel Center.
